For 3 molecules, T/C, IC50 and ID50 results are on record in ChEMBL document CHEMBL1126252, “cis-bis(pyridine)platinum(II) organoamides with unexpected growth inhibition properties and antitumor activity” (1992).

In test [1] the test system is P388. The test is described as follows: Mean survival time of treated animals compared with those of control animals expressed as percentage. T/C was determined against murine leukemia P388 implanted mouse at the dose of 140 umol/kg. It is filed as functional. Summed up:
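BDF1 mice (six per group) inoculated ip with 10^6 P388 leukemia cells on day 0; Pt compounds given ip on days 1, 5 and 9 in 1% Tween-20/saline (1:9), five doses over a 16-fold range including the maximum tolerated dose. Untreated/vehicle negative controls; 5-fluorouracil (50 mg/kg) positive control. Animals observed 30–60 days; %T/C = mean survival time treated vs control.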

For test [2], the system named is L1210. Description: Compound was evaluated in vitro for its inhibitory activity against L1210 leukemia cell line using Coulter counter assay. It is filed as functional. The note with it: Mus musculus. Summed up: (§1)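 Log-phase murine L1210 or cisplatin-resistant L1210/DDP cells, drug in ethanol, ethanol/DMSO or DMF (final solvent ≤1.0%) with vehicle-only controls. Exposure was continuous for 48 h, or 2 h followed by 46 h growth. Cells were counted on a Coulter counter. ID50 (μM) was read from the percentage growth versus dose curve; single determinations, ranges, or mean ± range of 2–4.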

Test [3] concerns L1210. The test is described as follows: Compound was evaluated in vitro for its inhibitory activity against L1210 leukemia cell line using […]. It is filed as functional, cell-based. The note with it: Mus musculus. Summed up: (§2)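 L1210 or L1210/DDP cells were dosed as for counting (48 h continuous, or 2-h pulse then 46 h), with vehicle controls. Growth was read by mitochondrial reduction of tetrazolium (MTT), modified Mosmann method. ID50 (μM) was taken from the percentage growth versus dose curve; single determinations, ranges, or mean ± range of 2–4.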
(In general: Tetrazolium assays rely on reduction of a dye to a coloured formazan, in cell work by metabolically active cells.)

The subject of test [4] is L1210. Description: Compound was evaluated in vitro for its inhibitory activity against L1210/DDP leukemia cell line using MTT assay. The conditions noted are these: Mus musculus. It is filed as functional, cell-based. The essentials:
as §2

For test [5], the system named is L1210. Description: Compound was evaluated in vitro for its inhibitory activity against L1210/DDP leukemia cell line using Coulter counter assay. It is filed as functional, cell-based. The conditions noted are these: Mus musculus. The essentials:
as §1

The subject of test [6] is P388/DDP. Description: Mean survival time of treated animals compared with those of control animals expressed as percentage T/C was determined against murine leukemia P388/DDP (cisplatin resistant) implanted mouse at the dose of 113 umol/kg. It is filed as functional. The essentials:
(§3)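 Groups of six BDF1 mice were injected ip on day 0 with 10^6 P388, 5 × 10^6 P388/DDP or 10^5 L1210 cells. Pt compounds in 1% Tween-20/saline (1:9) were given ip on days 1, 5 and 9 at five doses spanning a 16-fold range. Controls were untreated or vehicle-only. Mice were observed 30–60 days; %T/C is treated versus control mean survival time.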

Test [7] has as its system HT-29. The test is described as follows: Compound was evaluated in vitro for its inhibitory activity againstHT-29 and BE human colon carcinoma cell line using MTT assay. It is filed as functional, cell-based. The essentials:
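HT-29 and BE colon cells were pre-grown 12 h in EMEM with 1% glutamine and 15% FCS, then exposed to drug or vehicle for 2 days. Cells were released with pronase and growth was read by MTT tetrazolium reduction. ID50 (μM) was taken from the percentage growth versus dose curve.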

Test [8] relates to L1210. The test is described as follows: Mean survival time of treated animals compared with those of control animals expressed as percentage T/C was determined against murine leukemia L1210 implanted mouse at the dose of 113 umol/kg. It is filed as functional. Summed up:
as §3

Test [9] concerns P388. The test is described as follows: Mean survival time of treated animals compared with those of control animals was determined against murine leukemia P388 implanted mouse at the dose of 113 umol/kg. It is filed as functional. The essentials:
as §3

Test [10] relates to HT-29. Description: Compound was evaluated in vitro for its inhibitory activity againstHT-29 and BE human colon carcinoma cell line using Coulter counter assay. It is filed as functional, cell-based. The essentials: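 HT-29 and BE human colon cells were grown 12 h in EMEM with 1% glutamine and 15% fetal calf serum. Drug or solvent was added (final solvent ≤1.0%) for a further 2 days. Cells were released with pronase and Coulter counted. ID50 (μM) was taken from the percentage growth versus dose curve, with vehicle controls.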

Test [11] concerns P388/DDP. The test is described as follows: Mean survival time of treated animals compared with those of control animals expressed as percentage T/C was determined against murine leukemia P388/DDP (cisplatin resistant) implanted mouse at the dose of 20 umol/kg. It is filed as functional. Summed up: as §3
For test [12], the system named is P388. The test is described as follows: Mean survival time of treated animals compared with those of control animals expressed as percentage. T/C was determined against murine leukemia P388 implanted mouse at the dose of 20 umol/kg. It is filed as functional. Summed up: as §3

pIC50: −log10 of the molar value.

Broadly, the T/C is the ratio of treated to control.

In turn, `Fc1cc(F)c(F)c(NCCNc2c(F)c(F)cc(F)c2F)c1F` displayed a T/C in test [1] of 108%. For the same molecule, the pIC50 in test [2] (read-out: ID50 (the source's name)) was 4.43.
As to “1-[2-(1-pyridiniumyl)-1,3-di(2,3,5,6-tetrafluorophenyl)tetrahydro-1H-2-imidazolyl]pyridinium (platinumcomplex)”, the ID50 in test [3] was 1600 nM; in [4], 1400 nM; in test [5], 1000 nM; in [2], 1200 nM; in test [7] it was 1100 nM; in [10], 1000 nM. For the same molecule, the values for the T/C in test [6], in [8] and in test [9] were 115%, 172% and 206%, respectively.
As to CISPLATIN, the ID50 in test [3] was determined as 1100 nM; in [4], 20300 nM; in test [5], 6700 nM; in test [2], 600 nM; in test [10], 700 nM. The T/C amounted to 122% in [11] and 248% in test [12].
